From PubChem BioAssay
The source made the active and inactive calls.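 Rule for the calls, unless noted: active = Her2 level under about 52% in both replicate screens, with viability over 70% of control (limit read from the data); inconclusive = Her2 under the limit in one screen only, or viability under 70%; inactive = Her2 level above the set limit.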

Key:
[1] = Her2 expression decrease, cell viability multiplex – SKBR3 breast tumor cells, AlphaScreen, ATP viability, primary screen (AID 461); details: SKBR3 Her2 protein level, 18-24 h, measured here: SKBR3 viability, ATP luminescence, at 10 µM;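 for Her2 level: lower value means less Her2 protein in the cells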;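 for viability: percent of carrier control wells set as 100% viability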
[2] = molecular target: Receptor tyrosine-protein kinase erbB-2 (Homo sapiens) (UniProt P04626); assay: as above; details: 18-24 h, at 10 µM, stronger effect = lower value
Chain of Receptor tyrosine-protein kinase erbB-2 (Homo sapiens) (P04626 whole entry, looked up): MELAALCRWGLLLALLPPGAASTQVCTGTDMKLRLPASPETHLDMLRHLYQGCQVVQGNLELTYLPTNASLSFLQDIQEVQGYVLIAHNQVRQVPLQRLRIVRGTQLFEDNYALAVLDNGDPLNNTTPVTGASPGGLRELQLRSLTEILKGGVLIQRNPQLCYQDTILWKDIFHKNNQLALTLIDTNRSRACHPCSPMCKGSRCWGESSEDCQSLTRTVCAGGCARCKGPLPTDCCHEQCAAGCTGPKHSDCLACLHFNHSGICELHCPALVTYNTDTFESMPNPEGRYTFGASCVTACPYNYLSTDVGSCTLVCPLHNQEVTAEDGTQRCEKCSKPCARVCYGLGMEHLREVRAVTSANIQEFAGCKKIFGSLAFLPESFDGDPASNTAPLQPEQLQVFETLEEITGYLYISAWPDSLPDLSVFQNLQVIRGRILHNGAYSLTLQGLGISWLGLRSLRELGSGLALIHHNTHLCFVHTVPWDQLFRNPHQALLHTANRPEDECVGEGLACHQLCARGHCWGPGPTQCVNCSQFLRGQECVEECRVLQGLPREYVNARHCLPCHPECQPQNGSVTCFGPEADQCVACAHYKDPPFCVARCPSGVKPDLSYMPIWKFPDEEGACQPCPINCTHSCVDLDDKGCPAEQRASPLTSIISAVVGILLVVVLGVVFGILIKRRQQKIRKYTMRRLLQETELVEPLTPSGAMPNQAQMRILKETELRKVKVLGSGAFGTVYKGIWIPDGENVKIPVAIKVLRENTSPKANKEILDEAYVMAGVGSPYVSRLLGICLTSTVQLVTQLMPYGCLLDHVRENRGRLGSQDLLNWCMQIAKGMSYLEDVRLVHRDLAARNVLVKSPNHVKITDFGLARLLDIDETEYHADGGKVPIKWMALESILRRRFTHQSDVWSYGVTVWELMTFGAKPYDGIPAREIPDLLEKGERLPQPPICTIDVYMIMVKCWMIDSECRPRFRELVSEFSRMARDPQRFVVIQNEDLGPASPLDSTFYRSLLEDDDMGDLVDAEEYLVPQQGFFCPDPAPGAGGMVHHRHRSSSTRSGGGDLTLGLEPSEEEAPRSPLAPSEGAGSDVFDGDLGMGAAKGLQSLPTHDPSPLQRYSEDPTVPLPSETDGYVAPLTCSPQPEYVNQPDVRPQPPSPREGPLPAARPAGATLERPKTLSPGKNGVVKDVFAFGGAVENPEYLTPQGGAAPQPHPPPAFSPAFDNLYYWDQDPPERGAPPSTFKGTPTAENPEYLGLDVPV

[3] = reduced viability of SK-BR-3 breast cancer cells – cell-based, 24 h, human, pilot screen (AID 572;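 active = viability at or below 10% of carrier control in both of two separate runs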;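 note: compound exposure lasted between 18 and 24 h rather than exactly 24 h; 100% = carrier-treated control wells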); details: SK-BR-3 viability, CellTiter-Glo luminescence, at 10 µM, stronger effect = lower value
[4] = HUVEC growth inhibition – cell-based, human, primary screen (AID 575;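 active = viability at or below 30% in both replicate assays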;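 note: 100% = median of untreated cell wells with 0.1% DMSO on each plate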); details: HUVEC proliferation, CellTiter-Glo luminescence, 72 h; at 10 µM; stronger effect = lower value
Method in brief: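 material = primary HUVEC, no more than 12 passages | input = 1250 cells per well | controls = vehicle and MePR control wells | measured by = CTG luminescence | times = 72 h compound incubation | format = collagen-coated 384-well format | read-out = % viability vs DMSO wells | doses = single 10 µM dose, 0.1% DMSO, from 5x medium stock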

[5] = H69AR cell proliferation blockers – human, duplicate replicates, primary screen (AID 580;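 active = viability at or under a set limit in both replicates, limit being median viability minus 3 SD, cut at about 48% in these data, passing the limit was not always enough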;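 note: 100% = mean luminescence of untreated wells and 0% = no signal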); details: H69AR lung tumor cells viability, ATP luminescence, 72 h; at 10 µM; stronger effect = lower value
[6] = MRP1 drug-resistance reversers in H69AR cells – cell-based, doxorubicin co-treatment, pilot screen (AID 601;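 active = viability loss from added drug above about 55%, and viability with drug at most 40%, in both replicates, limit read from the data, passing the limit was not always enough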); details: CellTiter-Glo, 72 h, at 10 µM; for differential viability (reversal): stronger effect = higher value
[7] = yeast transport mutant growth inhibition pilot in 384-well plates, post-Golgi transport modulator project (AID 636; in the data active = inhibition above about 31%); details: absorbance 615 nm, about 18 h, stronger effect = higher value
[8] = growth suppression of yeast trafficking mutant, preliminary HTS, modulators of trafficking downstream of Golgi apparatus project, 1536-format plate, OD 615 nm (AID 637; in the data active = inhibition above about 30%); details: yeast transport mutant growth, absorbance 615 nm, 18 h; stronger effect = higher value
[9] = H69AR cells + 2 uM doxorubicin, measured here: viability with 2 uM doxorubicin, stronger effect = lower value
[10] = H69AR cells, compound alone cytotoxicity

| Compound | viability [1] [%] | Her2 level [2] | viability [3] | viability [4] | viability [5] | differential viability (reversal) ([6]; H69AR cells + 2 uM doxorubicin) | viability [6, 9] [%] | viability [6, 10] [%] | inhibition [7] | inhibition [8] |
| --- | --- | --- | --- | --- | --- | --- | --- | --- | --- | --- |
| CN(C(=O)c1ccccc1Cl)c1ccccc1 | 93.5 | 83.5% (inactive) | 93.5% (inactive) | 92.8% (inactive) | 106% (inactive) | 23.6% (inactive) | 82 | 106 | -8.63% (inactive) | 0.95% (inactive) |
| Cc1nc(SCCC(=O)O)c2ccccc2n1 | 98 | 108% (inactive) | 98% (inactive) | 88.4% (inactive) | 85.9% (inactive) | 1.88% (inactive) | 84 | 85.9 | -0.26% (inactive) | -0.5% (inactive) |
| COC(=O)c1cc(NS(=O)(=O)c2ccc3c(c2)CCC(=O)N3)cc(C(=O)OC)c1 | 112 | 86% (inactive) | 112% (inactive) | 94.2% (inactive) | 96.5% (inactive) | 1.56% (inactive) | 95 | 96.5 | 0% (inactive) | -2.86% (inactive) |
| Cc1ccc(C)c(OCC(O)CN2C(C)CCCC2C)c1 (stereo not given) | 70 | 98% (inactive) | 70% (inactive) | 96.2% (inactive) | 83.8% (inactive) | 0.415% (inactive) | 83.4 | 83.8 | -0.53% (inactive) | -0.95% (inactive) |
| CC(Oc1ccc(Cl)cc1Cl)C(=O)Nc1ncccn1 (stereo not given) | 93.5 | 108% (inactive) | 93.5% (inactive) | 99.6% (inactive) | 97.2% (inactive) | 9.42% (inactive) | 87.7 | 97.2 | -1.17% (inactive) | -11% (inactive) |
| CCN1CCc2c(C#N)c(N3CCOCC3)nc(NCc3ccccc3)c2C1 | 84.5 | 88% (inactive) | 84.5% (inactive) | 88.4% (inactive) | 81.3% (inactive) | 3.46% (inactive) | 77.8 | 81.3 | -6.03% (inactive) | -4.76% (inactive) |
| CCN1CCN(c2ncc(C(=O)N3CCN(c4ccccc4OC)CC3)c3ccccc23)CC1 | 81 | 87.5% (inactive) | 81% (inactive) | 98.8% (inactive) | 101% (inactive) | 14.7% (inactive) | 86.7 | 101 | -5.68% (inactive) | -1.8% (inactive) |
| Cn1c(CCCNC(=O)c2ccccc2)nc2ccccc21 | 112 | 83% (inactive) | 112% (inactive) | 103% (inactive) | 100% (inactive) | 18.6% (inactive) | 81.7 | 100 | -8.65% (inactive) | -1.83% (inactive) |
| CCOC(=O)Cn1c2c(c(=N)c3ccccc31)CCC2 | 122 | 98% (inactive) | 122% (inactive) | 89.4% (inactive) | 92.6% (inactive) | 2.31% (inactive) | 90.3 | 92.6 | -6.27% (inactive) | -1.15% (inactive) |
| CCSc1ncc(C#N)c(=O)[nH]1 | 117 | 119% (inactive) | 117% (inactive) | 96.5% (inactive) | 95% (inactive) | -2.66% (inactive) | 97.6 | 95 | -7.76% (inactive) | -3.28% (inactive) |
| Cc1nn(-c2ccc(F)cc2)c2sc(C(=O)O)cc12 | 99 | 103% (inactive) | 99% (inactive) | 72.9% (inactive) | 89.8% (inactive) | 5.49% (inactive) | 84.3 | 89.8 | 0% (inactive) | 1.64% (inactive) |
| CC1CCCN(C(=O)c2cc(F)c(F)cc2Cl)C1 (stereo not given) | 99 | 95.5% (inactive) | 99% (inactive) | 104% (inactive) | 89.2% (inactive) | -4.92% (inactive) | 94.1 | 89.2 | -4.93% (inactive) | -3.77% (inactive) |
| COc1ccc(CCNC(=O)C2CCN(C(=O)N(C)C)CC2)cc1OC | 86.5 | 117% (inactive) | 86.5% (inactive) | 108% (inactive) | 92.8% (inactive) | 1.61% (inactive) | 91.2 | 92.8 | -2.05% (inactive) | -4.67% (inactive) |
| O=S(=O)(NC1CCCC1)c1ccc(S(=O)(=O)N2CCc3ccccc32)cc1 | 99.5 | 94.5% (inactive) | 99.5% (inactive) | 66.1% (inactive) | 71.5% (inactive) | 1.97% (inactive) | 69.6 | 71.5 | -4.94% (inactive) | -12.4% (inactive) |
| CC1(C)CC(=O)C=C(Nc2ccc(F)cc2)C1 | 102 | 95% (inactive) | 102% (inactive) | 90.5% (inactive) | 96.5% (inactive) | 6.35% (inactive) | 90.1 | 96.5 | -0.39% (inactive) | -3.64% (inactive) |
| CCOc1ccc(-n2c(C)nc3c(cnn3-c3ccc(Cl)cc3)c2=O)cc1 | 95 | 99.5% (inactive) | 95% (inactive) | 80.3% (inactive) | 80.7% (inactive) | -6.13% (inactive) | 86.8 | 80.7 | -0.39% (inactive) | -3.06% (inactive) |

| Compound | viability [1] [%] | Her2 level [2] | viability [3] | viability [4] | viability [5] | differential viability (reversal) ([6]; H69AR cells + 2 uM doxorubicin) | viability [6, 9] [%] | viability [6, 10] [%] | inhibition [7] | inhibition [8] |
| --- | --- | --- | --- | --- | --- | --- | --- | --- | --- | --- |
| CCOC(=O)C1CCN(Cc2c(O)ccc3ccccc23)CC1 | 126 | 115% (inactive) | 126% (inactive) | 83.6% (inactive) | 98.2% (inactive) | 5.58% (inactive) | 92.6 | 98.2 | -7.67% (inactive) | 5.4% (inactive) |
| CCN(CC)S(=O)(=O)c1ccc(NC(=O)CN(c2cccc(F)c2)S(C)(=O)=O)cc1 | 96 | 84.5% (inactive) | 96% (inactive) | 88.7% (inactive) | 92.5% (inactive) | -3.88% (inactive) | 96.3 | 92.5 | -4.29% (inactive) | -0.33% (inactive) |
| N#CCCn1ccc(NC(=O)c2ccc(Cl)cc2)n1 | 79 | 87.5% (inactive) | 79% (inactive) | 102% (inactive) | 97% (inactive) | 8.88% (inactive) | 88.1 | 97 | -5.27% (inactive) | -0.66% (inactive) |
| O=C1CCCCCN1CSc1nc2ccccc2s1 | 123 | 101% (inactive) | 123% (inactive) | 80.5% (inactive) | 88% (inactive) | 4.73% (inactive) | 83.3 | 88 | -5.45% (inactive) | -2.62% (inactive) |
| O=C(O)CCc1ccc(-c2cccs2)o1 | 94 | 86% (inactive) | 94% (inactive) | 95.9% (inactive) | 95.9% (inactive) | 4.25% (inactive) | 91.6 | 95.9 | -0.26% (inactive) | -5.67% (inactive) |
| Cc1cc(Cl)cc2c1NC(=O)[C@]21[C@@H]2C(=O)N(Cc3ccccc3)C(=O)[C@@H]2[C@@H]2CCCN21 | 100 | 81% (inactive) | 100% (inactive) | 78% (inactive) | 78.1% (inactive) | -2.8% (inactive) | 80.9 | 78.1 | -3.77% (inactive) | 4.29% (inactive) |
| CCOC(=O)c1ccc(S(=O)(=O)Nc2cc(C(C)(C)C)no2)cc1 | 92 | 97% (inactive) | 92% (inactive) | 112% (inactive) | 101% (inactive) | -2.06% (inactive) | 103 | 101 | -3.25% (inactive) | -3.81% (inactive) |
| C=CCn1c(-c2cccs2)nc2nc3ccccc3nc21 | 87 | 106% (inactive) | 87% (inactive) | 80.2% (inactive) | 54.3% (inactive) | -18.6% (inactive) | 72.9 | 54.3 | -1.82% (inactive) | -8.73% (inactive) |
| CCOC(=O)CNC(=O)CSc1ncnc2c1cnn2-c1ccccc1 | 87.5 | 94% (inactive) | 87.5% (inactive) | 97.4% (inactive) | 102% (inactive) | 6.58% (inactive) | 95.1 | 102 | -4% (inactive) | -2.26% (inactive) |
| CCC1=C(C(=O)OC)C(c2cc(OC)ccc2OC)C(C#N)=C(N)O1 (stereo not given) | 99.5 | 87.5% (inactive) | 99.5% (inactive) | 71.9% (inactive) | 87.2% (inactive) | -0.035% (inactive) | 87.2 | 87.2 | -6.67% (inactive) | -0.98% (inactive) |
| O=C1C(Cl)=C(N2CCCCC2)C(=O)N1c1ccccc1Cl | 106 | 79.5% (inactive) | 106% (inactive) | 89.7% (inactive) | 81.8% (inactive) | 1.39% (inactive) | 80.4 | 81.8 | -2.6% (inactive) | 2.95% (inactive) |
| COC(=O)CCSCc1cn2cc(Cl)ccc2n1 | 120 | 106% (inactive) | 120% (inactive) | 87.3% (inactive) | 99.5% (inactive) | 1.26% (inactive) | 98.2 | 99.5 | -8% (inactive) | -9.84% (inactive) |
| Cc1ccc(NC(=O)CCN2CCc3ccccc3C2)cc1 | 91.5 | 92.5% (inactive) | 91.5% (inactive) | 109% (inactive) | 99.7% (inactive) | -0.975% (inactive) | 101 | 99.7 | -5.21% (inactive) | -4.92% (inactive) |
| CCOC(=O)N1CCN(c2ncnc3c2[nH]c2ccc(OC)cc23)CC1 | 97.5 | 79% (inactive) | 97.5% (inactive) | 72.4% (inactive) | 81.3% (inactive) | 3.37% (inactive) | 77.9 | 81.3 | -3.6% (inactive) | -5.65% (inactive) |
| CN(C)S(=O)(=O)N1CCN(C(=O)N(c2ccccc2)c2ccccc2)CC1 | 81.5 | 154% (inactive) | 81.5% (inactive) | 99.4% (inactive) | 97.5% (inactive) | -4.56% (inactive) | 102 | 97.5 | 1.28% (inactive) | 12.7% (inactive) |
